Here are results for one compound from ChEMBL document CHEMBL1156430, “Identification of NVP-TAE684, a potent, selective, and efficacious inhibitor of NPM-ALK” (Proc Natl Acad Sci U S A, 2007).

Structures are written as SMILES. Calls of active or inactive are those of the source. The calls are words filed in the database; no cut-off is given here.

One data set deals with Mus musculus. As to the kind of experiment: Toxicity in human Karpas299 cells xenografted in SCID beige mouse at 10 mg/kg, po. Set-up: dose 10 mg/kg, route oral. The conditions noted are these: in vivo. The data set is classed as organism-based, KARPAS-299. Put shortly:
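Female Fox Chase SCID_Beige mice bearing i.v. Karpas-299 cells received 10 mg/kg orally once daily from 72 h after injection. Watched for signs of compound- or disease-related toxicity.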

Data set [1] has as its target Signal transducer and activator of transcription 3 (Homo sapiens) (UniProt P40763). As to the kind of experiment: Inhibition of STAT3 in human Karpas299 cells at 50 nM. To be noted: KARPAS-299, TDE = time-dependent effect. The data set is classed as cell-based. The essentials: (§1)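 Ba/F3 NPM-ALK or Karpas-299 cells held at 50 nM for times from 15 min onward. Phospho-NPM-ALK and phospho-STAT3 read by Western blot.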

Another data set deals with BCR-ABL. As to the kind of experiment: Antilymphomal activity against mouse Ba/F3 BCR-ABL cells xenografted in SCID beige mouse assessed as reduction in bioluminescence signal at 10 mg/kg, po once daily after 2 weeks. Type of data set: functional, organism-based. Set-up: dose 10 mg/kg. The essentials: (§2)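 Female Fox Chase SCID_Beige mice injected in the tail vein with 1 × 10⁶ luciferase-expressing Ba/F3 BCR-ABL or Ba/F3 NPM-ALK cells. From 72 h, 10 mg/kg given orally once daily in 10% 1-methyl-2-pyrrolidinone/90% PEG 300, or vehicle. Bioluminescence imaged after 2 weeks; spleens weighed.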

Data set [2] deals with Signal transducer and activator of transcription 3 (Homo sapiens) (UniProt P40763). As to the kind of experiment: Inhibition of STAT3 phosphorylation in human Karpas299 cells. The data set is classed as cell-based. To be noted: KARPAS-299. The essentials: (§3)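 Ba/F3 NPM-ALK, Karpas-299 or SU-DHL-1 cells treated for 4 h with DMSO or increasing concentrations. STAT3 and STAT5 phosphorylation read by Western blot of lysates.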

In data set [3] the test system is KARPAS-299. As to the kind of experiment: Inhibition of human Karpas299 cells assessed as reduction in CD30 receptor expression on cell surface after 24 hrs. The data set is classed as functional. Set-up: scale not given: the % may be the effect or the level left. The essentials:
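Karpas-299 cells cultured with drug for 24 h. Surface CD30 receptor expression then measured.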

For data set [4], the system named is KARPAS-299. As to the kind of experiment: Antilymphomal activity against human Karpas299 cells xenografted in SCID beige mouse assessed as reduction in downstream target STAT3 phosphorylation after 3.5 weeks of […] at 10 mg/kg for 3 days. Type of data set: functional, organism-based. More on the design: dose 10 mg/kg. Put shortly:
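Female Fox Chase SCID_Beige mice given 1 × 10⁶ Karpas-299 cells by tail vein. Treatment began at 3.5 weeks, once palpable lymphomas had formed. Drug at 10 mg/kg or vehicle for 3 days, 3 mice per arm. Killed 4 h after the third dose. Excised lymph nodes immunoblotted for NPM-ALK and Stat3 phosphorylation.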

Data set [5] in a line: Elimination half life in human Karpas299 cells xenografted SCID beige mouse at 20 mg/kg, po. Type of data set: ADME, organism-based, KARPAS-299. Set-up: dose 20 mg/kg, route oral. To be noted: in vivo. Put shortly: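 Mice given a single oral dose of 20 mg/kg as a solution in 10% 1-methyl-2-pyrrolidinone/90% PEG 300. Plasma levels measured to give Cmax, bioavailability and elimination half-life.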

For data set [6], the target named is T1, Signal transducer and activator of transcription 5A (Mus musculus) (UniProt P42230).
T1 sequence (whole entry): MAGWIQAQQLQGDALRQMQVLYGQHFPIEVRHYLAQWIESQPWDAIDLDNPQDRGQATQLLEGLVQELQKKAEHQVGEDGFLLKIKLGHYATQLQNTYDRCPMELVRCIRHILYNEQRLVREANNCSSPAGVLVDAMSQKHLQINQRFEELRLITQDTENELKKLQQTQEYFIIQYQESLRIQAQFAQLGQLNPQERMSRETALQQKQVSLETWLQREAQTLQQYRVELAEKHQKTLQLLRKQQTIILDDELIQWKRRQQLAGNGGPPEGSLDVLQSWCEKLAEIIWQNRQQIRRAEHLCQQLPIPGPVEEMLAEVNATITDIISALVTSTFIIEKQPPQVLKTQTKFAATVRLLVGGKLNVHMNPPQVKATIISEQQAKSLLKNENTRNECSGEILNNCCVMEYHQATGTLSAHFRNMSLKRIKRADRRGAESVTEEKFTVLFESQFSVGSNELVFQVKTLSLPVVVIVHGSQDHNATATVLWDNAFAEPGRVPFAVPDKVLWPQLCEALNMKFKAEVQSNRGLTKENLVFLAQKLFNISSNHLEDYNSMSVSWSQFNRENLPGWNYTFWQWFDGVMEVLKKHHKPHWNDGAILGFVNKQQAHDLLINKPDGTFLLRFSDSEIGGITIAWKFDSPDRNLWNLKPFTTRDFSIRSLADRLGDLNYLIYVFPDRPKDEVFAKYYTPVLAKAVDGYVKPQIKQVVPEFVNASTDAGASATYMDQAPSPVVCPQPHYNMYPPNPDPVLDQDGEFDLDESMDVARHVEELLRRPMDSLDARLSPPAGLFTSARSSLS
The data set is described as follows: Inhibition of STAT5 phosphorylation in mouse Ba/F3 NPM-ALK cells. Type of data set: cell-based. The essentials:
as §3

The next data set deals with BaF3. As to the kind of experiment: Inhibition of mouse wild type BaF3/WT Luc+ cell proliferation. The data set is classed as functional, cell-based. The essentials:
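Ba/F3 cells carrying luciferase, either parental (with IL-3) or transformed by NPM-ALK or TEL-kinase fusions, 25,000 per well with serial dilutions or DMSO for 2–3 days. Bright-Glo luminescence taken as proliferation/survival. IC50 from curve fit.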

The test system of data set [7] is KARPAS-299. The data set is described as follows: Inhibition of RAS/RAF/MAPK signaling in human Karpas299 cells assessed as ERK phosphorylation. The data set is classed as cell-based. Put shortly: (§4)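 Karpas-299 cells treated for 4 h with increasing concentrations or DMSO. Phospho-ERK and phospho-Akt read by Western blot.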
In data set [8] the target is T2, Signal transducer and activator of transcription 5A (Homo sapiens) (UniProt P42229).
T2 sequence (whole entry): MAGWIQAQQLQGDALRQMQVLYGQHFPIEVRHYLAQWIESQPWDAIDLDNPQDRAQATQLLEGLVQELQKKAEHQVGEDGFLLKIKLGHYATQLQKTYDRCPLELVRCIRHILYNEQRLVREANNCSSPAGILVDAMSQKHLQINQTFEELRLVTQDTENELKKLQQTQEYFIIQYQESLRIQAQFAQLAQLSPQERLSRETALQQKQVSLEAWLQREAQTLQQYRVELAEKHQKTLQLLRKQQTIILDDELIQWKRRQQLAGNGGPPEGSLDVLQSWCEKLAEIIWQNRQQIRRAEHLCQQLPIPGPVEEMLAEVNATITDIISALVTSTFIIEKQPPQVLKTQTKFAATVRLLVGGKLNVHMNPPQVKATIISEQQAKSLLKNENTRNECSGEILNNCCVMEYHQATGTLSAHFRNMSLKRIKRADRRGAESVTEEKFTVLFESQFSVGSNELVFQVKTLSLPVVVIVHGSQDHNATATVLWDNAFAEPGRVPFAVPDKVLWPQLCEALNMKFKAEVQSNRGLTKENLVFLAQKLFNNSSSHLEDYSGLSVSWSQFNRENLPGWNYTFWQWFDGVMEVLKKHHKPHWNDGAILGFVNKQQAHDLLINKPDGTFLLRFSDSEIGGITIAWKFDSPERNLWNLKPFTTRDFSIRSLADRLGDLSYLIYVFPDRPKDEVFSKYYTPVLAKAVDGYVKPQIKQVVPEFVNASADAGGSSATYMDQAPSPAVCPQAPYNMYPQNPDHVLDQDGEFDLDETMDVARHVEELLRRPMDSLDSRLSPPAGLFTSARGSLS
As to the kind of experiment: Inhibition of STAT5 phosphorylation in human Karpas299 cells. The data set is classed as cell-based. To be noted: KARPAS-299. The essentials:
as §3

Data set [9] relates to KARPAS-299. The data set is described as follows: Cell cycle arrest in human Karpas299 cells by accumulation in S phase at 25 nM after 72 hrs. The data set is classed as functional. Put shortly: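 Karpas-299 cells exposed to 25 nM or DMSO for 24, 48 and 72 h, then fixed, stained with propidium iodide and analyzed for cell cycle distribution by flow cytometry. Three separate experiments.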

Data set [10] addresses Nucleophosmin (Mus musculus) (UniProt Q61937). As to the kind of experiment: Inhibition of NPM-ALK autophosphorylation in mouse Ba/F3 NPM-ALK cells after 4 hrs. Type of data set: cell-based. Put shortly: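 Ba/F3 NPM-ALK cells exposed to a range of concentrations for 4 h. NPM-ALK autophosphorylation read by Western blot. IC50 from quantified band intensities.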
In data set [11] the target is Signal transducer and activator of transcription 3 (Mus musculus) (UniProt P42227). The data set is described as follows: Inhibition of STAT3 in mouse Ba/F3 NPM-ALK cells at 50 nM. Type of data set: cell-based. To be noted: TDE = time-dependent effect. The essentials:
as §1

Data set [12] deals with KARPAS-299. The data set is described as follows: Inhibition of PI3K/Akt signaling in human Karpas299 cells assessed as Akt phosphorylation. Type of data set: cell-based. The essentials:
as §4

Data set [13] is described as follows: Antilymphomal activity against mouse Ba/F3 NPM-ALK cells xenografted in SCID beige mouse assessed as reduction in bioluminescence signal at 10 mg/kg, po once daily after 2 weeks relative to control. Type of data set: functional. More on the design: scale not given: the % may be the effect or the level left. Put shortly: as §2
Data set [14] concerns KARPAS-299. The data set is described as follows: Antilymphomal activity against human Karpas299 cells xenografted in SCIDbeige mouse assessed as reduction in CD30 expression in lymph nodes after 3.5 weeks of […] at 10 mg/kg for 3 days. Type of data set: functional, organism-based. Set-up: dose 10 mg/kg. The essentials:
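Female Fox Chase SCID_Beige mice given Karpas-299 cells i.v. and left 3.5 weeks until lymphomas were palpable. Then dosed at 10 mg/kg or vehicle for 3 days. Killed 4 h after the third dose. Excised lymph node sections scored for CD30 by immunohistochemistry.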

Signal transducer and activator of transcription 3 (Homo sapiens), sequence (P40763 whole entry): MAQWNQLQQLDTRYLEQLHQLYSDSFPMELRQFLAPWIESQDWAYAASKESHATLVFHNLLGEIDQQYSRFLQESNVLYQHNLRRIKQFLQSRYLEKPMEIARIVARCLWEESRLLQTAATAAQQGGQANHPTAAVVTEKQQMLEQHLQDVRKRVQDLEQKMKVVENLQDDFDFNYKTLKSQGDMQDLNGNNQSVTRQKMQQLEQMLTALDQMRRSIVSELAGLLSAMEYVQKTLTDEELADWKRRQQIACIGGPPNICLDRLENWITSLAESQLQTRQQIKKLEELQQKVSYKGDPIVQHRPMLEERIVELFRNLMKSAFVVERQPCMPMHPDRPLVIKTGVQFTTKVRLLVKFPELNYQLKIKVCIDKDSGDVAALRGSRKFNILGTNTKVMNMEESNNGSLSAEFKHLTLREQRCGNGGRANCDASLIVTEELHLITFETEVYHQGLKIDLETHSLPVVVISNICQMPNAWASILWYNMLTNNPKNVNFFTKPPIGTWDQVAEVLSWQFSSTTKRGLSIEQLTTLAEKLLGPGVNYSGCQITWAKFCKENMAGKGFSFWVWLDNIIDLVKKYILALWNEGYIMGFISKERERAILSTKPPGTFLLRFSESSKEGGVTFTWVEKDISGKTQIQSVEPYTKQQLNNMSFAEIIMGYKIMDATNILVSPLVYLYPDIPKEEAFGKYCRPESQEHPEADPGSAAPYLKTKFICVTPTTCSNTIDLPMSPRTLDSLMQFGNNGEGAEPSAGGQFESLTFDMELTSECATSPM
Signal transducer and activator of transcription 3 (Mus musculus), sequence (P42227 whole entry): as the sequence (P40763 whole entry) above, with E760D counted along it
Nucleophosmin (Mus musculus), sequence (Q61937 whole entry): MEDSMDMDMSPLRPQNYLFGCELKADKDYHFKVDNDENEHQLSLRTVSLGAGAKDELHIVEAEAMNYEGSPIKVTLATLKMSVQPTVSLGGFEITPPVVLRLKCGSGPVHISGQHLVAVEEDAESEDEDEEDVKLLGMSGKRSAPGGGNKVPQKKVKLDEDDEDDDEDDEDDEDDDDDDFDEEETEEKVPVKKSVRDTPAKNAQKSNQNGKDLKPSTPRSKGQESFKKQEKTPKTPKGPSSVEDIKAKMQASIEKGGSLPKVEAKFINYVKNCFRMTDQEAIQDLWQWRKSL

In the case of `COc1cc(N2CCC(N3CCN(C)CC3)CC2)ccc1Nc1ncc(Cl)c(Nc2ccccc2S(=O)(=O)C(C)C)n1` [TAE-684], the Activity entry is “Non-toxic” in the data set on Mus musculus; “tde” in data set [1]; “Dose-dependent effect” in [2]; 80% with KARPAS-299 [3]; “Dose-dependent effect” in data set [6]; “Dose-dependent effect” in the data set with KARPAS-299 [7]. The Activity result is “Dose-dependent effect” in [8]; 14% in the data set with KARPAS-299 [9]; “Dose-dependent effect” in [10]; “tde” in data set [11]; “Dose-dependent effect” in the data set on KARPAS-299 [12]; more than 99% in data set [13]. Besides, in the data set on BCR-ABL, the outcome was inactive. The result with KARPAS-299 [4] and in the data set on KARPAS-299 [14] was Active. In addition, the half-life in data set [5] was 12 h. Moreover, the IC50 with BaF3 is 2750 nM.
